Source: ChEMBL document CHEMBL3865799, “Synthesis of a series of novel dihydroartemisinin monomers and dimers containing chalcone as a linker and their anticancer activity” (Eur J Med Chem, 2016)
Activity calls are given as the source filed them. The calls are words filed in the database; no cut-off is given here.

Columns and labels:
[1] = Cytotoxicity against human PC3 cells assessed as cell growth inhibition at 0.5 uM after 48 hrs by MTT assay; format: functional; conditions: PC-3, 48 h, read-out: GI
Method in brief: (§1)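 Adherent lines at 70–75% confluence, grown at 37 °C in 5% CO2 with 10% FCS. Exposed 48 h to compound in DMSO (vehicle <0.2% v/v). MTT dye added 3 h before termination; formazan dissolved in DMSO, OD 570 nm with 620 nm reference. Growth inhibition expressed as % of untreated; IC50 taken from the dose series.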

[2] = Cytotoxicity against human MIAPaCa2 cells assessed as cell growth inhibition at 30 uM after 48 hrs by MTT assay; format: functional; conditions: MIA PaCa-2, 48 h, read-out: GI; method in brief: as §1
[3] = Cytotoxicity against human PC3 cells assessed as cell growth inhibition at 30 uM after 48 hrs by MTT assay; format: functional; conditions: PC-3, 48 h, read-out: GI; method in brief: as §1
[4] = Cytotoxicity against human PC3 cells assessed as cell growth inhibition at 50 uM after 48 hrs by MTT assay; format: functional; conditions: PC-3, 48 h, read-out: GI; method in brief: as §1
[5] = Cytotoxicity against human HL60 cells assessed as cell growth inhibition at 10 uM after 48 hrs by MTT assay; format: functional; conditions: HL-60, 48 h, read-out: GI
Method in brief: (§2)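 HL-60 suspension cells, 1.5 × 10^4 per well, grown at 37 °C in 5% CO2 with 10% FCS. Treated 48 h with compound in DMSO (vehicle <0.2% v/v). MTT added 3 h before the end. Formazan dissolved in DMSO and read at 570 nm (reference 620 nm). % growth inhibition computed against untreated cells; IC50 taken from the concentration series.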

[6] = Cytotoxicity against human HL60 cells assessed as cell growth inhibition after 48 hrs by MTT assay; format: functional, cell-based; conditions: HL-60, 48 h; method in brief: as §2
[7] = Cytotoxicity against human MIAPaCa2 cells assessed as cell growth inhibition at 0.5 uM after 48 hrs by MTT assay; format: functional; conditions: MIA PaCa-2, 48 h, read-out: GI; method in brief: as §1
[8] = Cytotoxicity against human MIAPaCa2 cells assessed as cell growth inhibition at 1 uM after 48 hrs by MTT assay; format: functional; conditions: MIA PaCa-2, 48 h, read-out: GI; method in brief: as §1
[9] = Cytotoxicity against human MIAPaCa2 cells assessed as cell growth inhibition at 10 uM after 48 hrs by MTT assay; format: functional; conditions: MIA PaCa-2, 48 h, read-out: GI; method in brief: as §1
[10] = Cytotoxicity against human PC3 cells assessed as cell growth inhibition at 1 uM after 48 hrs by MTT assay; format: functional; conditions: PC-3, 48 h, read-out: GI; method in brief: as §1
[11] = Cytotoxicity against human PC3 cells assessed as cell growth inhibition at 10 uM after 48 hrs by MTT assay; format: functional; conditions: PC-3, 48 h, read-out: GI; method in brief: as §1
Vero = assay: Selectivity index, ratio of IC50 for African green monkey Vero cells to IC50 for human PC3 cells; format: functional
Method in brief: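 Suspension cells were seeded at 1.5 × 10^4 per well and adherent lines at 70–75% confluence, then exposed to a range of concentrations. MTT was added 3 h before the end, formazan dissolved in DMSO, and OD read at 570 nm (reference 620 nm). Growth inhibition was taken relative to untreated cells. IC50 came from the MTT data; SI = IC50 in Vero cells / IC50 in the tumour line.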

[12] = Cytotoxicity against human HepG2 cells assessed as cell growth inhibition at 0.5 uM after 48 hrs by MTT assay; format: functional; conditions: HepG2, 48 h, read-out: GI; method in brief: as §1
[13] = Cytotoxicity against human HepG2 cells assessed as cell growth inhibition at 10 uM after 48 hrs by MTT assay; format: functional; conditions: HepG2, 48 h, read-out: GI; method in brief: as §1
[14] = Cytotoxicity against human HepG2 cells assessed as cell growth inhibition after 48 hrs by MTT assay; format: functional, cell-based; conditions: HepG2, 48 h; method in brief: as §1
[15] = Cytotoxicity against human LS180 cells assessed as cell growth inhibition at 0.5 uM after 48 hrs by MTT assay; format: functional; conditions: LS180, 48 h, read-out: GI; method in brief: as §1
[16] = Cytotoxicity against human LS180 cells assessed as cell growth inhibition at 1 uM after 48 hrs by MTT assay; format: functional; conditions: LS180, 48 h, read-out: GI; method in brief: as §1
[17] = Cytotoxicity against human LS180 cells assessed as cell growth inhibition at 10 uM after 48 hrs by MTT assay; format: functional; conditions: LS180, 48 h, read-out: GI; method in brief: as §1
[18] = Cell cycle arrest in human HL60 cells assessed as accumulation at subG0 phase at 0.2 uM after 24 hrs by propidium iodide-DNA fluorescence based FACS analysis (reference value: 5 %); format: functional; conditions: HL-60
Method in brief: (§3)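 HL-60 cells seeded at 0.5 × 10^6 cells/ml, exposed 24 h to compound (DMSO vehicle, <0.2% v/v). Pelleted at 400×g, PBS-washed, fixed in 70% ethanol at 4 °C overnight. RNase A treatment at 37 °C for 1.30 h, then propidium iodide staining for 20 min. Flow cytometry on 10,000 events, FL2-A vs FL2-W; subG0 (apoptotic) and phase populations gated.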

[19] = Cell cycle arrest in human HL60 cells assessed as accumulation at G2 phase at 0.5 uM after 24 hrs by propidium iodide-DNA fluorescence based FACS analysis (reference value: 1 %); format: functional; conditions: HL-60; method in brief: as §3
[20] = Cell cycle arrest in human HL60 cells assessed as accumulation at subG0 phase at 5 uM after 24 hrs by propidium iodide-DNA fluorescence based FACS analysis (reference value: 5 %); format: functional; conditions: HL-60; method in brief: as §3
[21] = Cell cycle arrest in human HL60 cells assessed as accumulation at G1 phase at 5 uM after 24 hrs by propidium iodide-DNA fluorescence based FACS analysis (reference value: 46 %); format: functional; conditions: HL-60; method in brief: as §3
HL-60 [22] = assay: Induction of apoptosis in human HL60 cells assessed as loss of mitochondrial membrane potential at 1 uM after 24 hrs by Rh123 dye-based FACS analysis (reference value: 5%); format: functional
HL-60 [23] = assay: Induction of apoptosis in human HL60 cells assessed as morphological alterations after 24 hrs by hoechst 33258 staining-based microscopic analysis; format: functional, cell-based
Method in brief: (§4)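 HL-60 cells at 0.5 × 10^6/ml were treated for 24 h with […] compound in DMSO vehicle (<0.2%). Cells were fixed in cold acetic acid:methanol (1:3) for 1 h on ice, spread on slides and air-dried overnight. Slides were stained with Hoechst 33258 for 30 min, mounted in glycerol:PBS and viewed by fluorescence microscopy at 20×. Morphology was checked by phase contrast. One of three experiments shown.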

HL-60 [24] = assay: Induction of apoptosis in human HL60 cells assessed as induction of apoptotic bodies at 0.5 uM after 24 hrs by hoechst 33258 staining-based microscopic analysis; format: functional, cell-based; method in brief: as §4
HL-60 [25] = assay: Induction of apoptosis in human HL60 cells assessed as blebs formation after 24 hrs phase contrast microscopic analysis; format: functional, cell-based
Method in brief: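 HL-60 cells at 0.5 × 10^6 cells/ml treated 24 h with compound at 0.2, 0.5, 1 or 5 (DMSO vehicle). Treated and control cells photographed under a phase contrast microscope at 20× and scored for morphology.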

[26] = Cell cycle arrest in human HL60 cells assessed as accumulation at subG0 phase after 24 hrs by propidium iodide-DNA fluorescence based FACS analysis; format: functional; conditions: HL-60; method in brief: as §3
[27] = Lipophilicity, log P of the compound; format: physicochemical; conditions: octanol/water
[28] = Aqueous solubility of the compound at pH 7; format: physicochemical
[29] = Lipophilicity, log P of the compound at pH 7; format: physicochemical; conditions: buffer
[30] = Cell cycle arrest in human HL60 cells assessed as accumulation at subG0 phase at 5 uM after 24 hrs by propidium iodide-DNA fluorescence based FACS analysis (reference value: 5 %); conditions: HL-60

Compound | inhibition of growth at 0.5 µM [1] [%] | inhibition of growth at 30 µM [2] [%] | inhibition of growth at 30 µM [3] [%] | inhibition of growth at 50 µM [4] [%] | inhibition of growth at 10 µM [5] [%] | IC50 [6] [nM] | inhibition of growth at 0.5 µM [7] [%] | inhibition of growth at 1 µM [8] [%] | inhibition of growth at 10 µM [9] [%] | inhibition of growth at 1 µM [10] [%] | inhibition of growth at 10 µM [11] [%] | Ratio IC50 (Vero) | inhibition of growth at 0.5 µM [12] [%] | inhibition of growth at 10 µM [13] [%] | IC50 [14] [µM] | Activity [18] [%] | Activity [19] [%] | Activity [20] [%] | Activity [21] [%] | Activity (HL-60 [22]) [%] | other results
C[C@H]1[C@@H](OCCOc2ccc(/C=C/C(=O)c3ccc(O)cc3)cc2)O[C@@H]2O[C@@]3(C)CC[C@H]4[C@H](C)CC[C@@H]1[C@@]24OO3 | 19.3 | 68.3 to 86.8 | 88.6 | 88.9 | 88.4 | 300 | 6.2 | 9.1 | 16.8 | 25.4 | 41.5 | 82 | 20.2 | 60.4 | 7 | 4 | 9 | 95 | 55 | 53 | inhibition of growth at 0.5 µM [15]: 32.2%; inhibition of growth at 1 µM [16]: 36.5%; inhibition of growth at 10 µM [17]: 36.6%; Activity (HL-60 [23]): Dose-dependent effect; Activity (HL-60 [24]): Active; Activity (HL-60 [25]): Dose-dependent effect; Activity [26]: Dose-dependent effect; logP [27]: 6.33; solubility [28]: > 100 µg/mL; logP [29]: -5.96; Activity [30]: 95%
C[C@H]1[C@@H](OCCOc2cccc(C(=O)/C=C/c3ccc(O)cc3)c2)O[C@@H]2O[C@@]3(C)CC[C@H]4[C@H](C)CC[C@@H]1[C@@]24OO3 | 15.2 | 37.8 to 77.4 | 83.5 | 87.9 | 88.7 | 400 | 12.7 | 13 | 15.1 | 22.8 | 29.6 | 80 | 25.2 | 37.7 | 15 | 4 | 8 | 70 | 64 | 50 | inhibition of growth at 0.5 µM [15]: 21.7%; inhibition of growth at 1 µM [16]: 24.7%; inhibition of growth at 10 µM [17]: 27.2%; Activity (HL-60 [23]): Dose-dependent effect; Activity (HL-60 [24]): Active; Activity (HL-60 [25]): Dose-dependent effect; Activity [26]: Dose-dependent effect; logP [27]: 6.33; solubility [28]: > 100 µg/mL; logP [29]: -5.96
C[C@H]1[C@@H](O)O[C@@H]2O[C@@]3(C)CC[C@H]4[C@H](C)CC[C@@H]1[C@@]24OO3 [ARTENIMOL] | – | 58 | 41 | 43 | 63 | 2000 | – | – | – | – | – | 25 | – | – | 29 | 6 | 5 | 27 | 75 | 32 | Activity [30]: 27%
